Active and inactive are the calls of the source. No cut-off for these calls is given here.

One data set deals with Enterococcus faecalis. In words: Antimicrobial activity against Enterococcus faecalis ATCC 29212 assessed as growth inhibition incubated overnight at 37degC by visual and photometry based method. Format: functional.
Another data set relates to HepG2. In words: Cytotoxicity against human HepG2 cells incubated for 24 hrs by CellTiter 96 aqueous one solution reagent based assay. The format is cell-based. Conditions: HepG2, 24 h. An outline of the steps:
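HepG2 seeded 20,000 cells/well overnight, then exposed 24 h to a concentration range in serum-free MEM Earle's (gentamycin, NEAA, pyruvate, alanyl-glutamine); MTS reagent 1 h, absorbance 485 nm; % survival versus medium and Triton X-100 controls; EC50 from four-parameter normalized nonlinear regression.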

Data set [1] concerns Pseudomonas aeruginosa. As to the kind of experiment: Antimicrobial activity against Pseudomonas aeruginosa ATCC 27853 assessed as growth inhibition incubated overnight at 37degC by visual and photometry based method. Format: functional.
The subject of another data set is Streptococcus agalactiae. As to the kind of experiment: Antimicrobial activity against Streptococcus agalactiae ATCC 12386 assessed as growth inhibition incubated overnight at 37degC by visual and photometry based method. Format: functional.
Data set [2] can be described thus: Selectivity index, ratio of EC50 for human HepG2 cells to MIC for Streptococcus agalactiae ATCC 12386. The note with it: read-out: Selectivity Index. Format: toxicity. In outline:
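Selectivity index computed as HepG2 EC50 (24 h MTS assay) divided by S. agalactiae MIC.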

In data set [3] the test system is Staphylococcus epidermidis. As to the kind of experiment: Inhibition of biofilm formation of Staphylococcus epidermidis at =<64 ug/ml incubated overnight at 37degC by crystal violet based assay. Format: functional.
Data set [4] concerns Escherichia coli. In words: Antimicrobial activity against Escherichia coli ATCC 25922 assessed as growth inhibition incubated overnight at 37degC by visual and photometry based method. The format is functional.
Data set [5] relates to Staphylococcus aureus. In words: Antimicrobial activity against Staphylococcus aureus ATCC 25923 assessed as growth inhibition incubated overnight at 37degC by visual and photometry based method. The format is functional.
Data set [6] relates to Staphylococcus epidermidis. As to the kind of experiment: Inhibition of biofilm formation of Staphylococcus epidermidis incubated overnight at 37degC by crystal violet based assay. Format: functional.
In data set [7] the test system is Escherichia coli. As to the kind of experiment: Antimicrobial activity against Escherichia coli ATCC 25922 assessed as growth inhibition =<64 ug/ml incubated overnight at 37degC by visual and photometry based method. Format: functional.
The test system of data set [8] is Pseudomonas aeruginosa. As to the kind of experiment: Antimicrobial activity against Pseudomonas aeruginosa ATCC 27853 assessed as growth inhibition =<64 ug/ml incubated overnight at 37degC by visual and photometry based method. Format: functional.
Data set [9] deals with Staphylococcus aureus. As to the kind of experiment: Antimicrobial activity against Staphylococcus aureus ATCC 25923 assessed as growth inhibition =<64 ug/ml incubated overnight at 37degC by visual and photometry based method. Format: functional.

By EC50 is commonly meant the concentration giving half of the maximal effect. A high value points to weaker potency. For the compound `CC(C)(C)c1cc(-n2cc(C(=O)NCCN)nn2)cc(C(C)(C)C)c1.Cl`, the MIC in the data set with Enterococcus faecalis is 32 µg/mL; in the data set with Pseudomonas aeruginosa [1], 32 µg/mL; with Streptococcus agalactiae, 16 µg/mL; with Escherichia coli [4], 16 µg/mL; in the data set on Staphylococcus aureus [5] it was 16 µg/mL. The concentration for a half-maximal effect (EC50) in the data set on HepG2 was 8 µg/mL. Further, the selectivity ratio in data set [2] came to 0.5. For the same compound, in data set [3], the inhibition entry is “inactive”.

Take `C/C(=N\NC(=N)N)c1cn(-c2ccc(OCc3cc(C(C)(C)C)cc(C(C)(C)C)c3)cc2)nn1.Cl`: the MIC in data set [6] came to 4 µg/mL; with Enterococcus faecalis it was 64 µg/mL; with Streptococcus agalactiae it was 0.5 µg/mL. Besides, the EC50 in the data set with HepG2 was determined as 1.9 µg/mL. Besides, the “growth inhibition (GI)” value in the data set with Escherichia coli [7], in the data set with Pseudomonas aeruginosa [8] and in the data set on Staphylococcus aureus [9] was “inactive” throughout. Further, the selectivity ratio in data set [2] worked out at 3.86.

These data come from ChEMBL document CHEMBL4043163, “Methyl propiolate and 3-butynone: Starting points for synthesis of amphiphilic 1,2,3-triazole peptidomimetics for antimicrobial evaluation” (Bioorg Med Chem, 2017).
